PMC2966122 (The Journal of Biological Chemistry, 2010)

Key:
Fluorescence anisotropy = format: binding; conditions: for Affinity for 3-sialylated galactosides: probes 6–9 (6–8 for Xenopus); for Affinity for 3-sialylated galactosides / Affinity for GlcNAcβ1–3-substituted galactosides: relative to human wild type galectin-3; for Affinity for GlcNAcβ1–3-substituted galactosides: probes 9–15; for Binding to glycans where LacNAc or Galβ1–3GlcNAc is likely in site C-D: e.g. probes 2, 3, 7 and 8
Procedure, shortened: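 Equilibrium fluorescence anisotropy with 0.1 μM fluorescein-tagged saccharide probe (15 probes) titrated with 0.05–80 μM lactose-freed galectin. Read at room temperature and after incubation on ice (about 4 °C), ex 485/em 520 nm. Kd derived from the binding curve using probe-alone (A0) and saturated (Amax) anisotropy, with Amax extrapolated for partial curves. Not detected if anisotropy stayed ≤50 mA at 50 μM galectin.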

[1] = Glycan array binding of FITC-labeled galectins; conditions: for Affinity for sialylated (and sulfated) galactosides on the array: site B; for Glycans bound on the array (overall): all glycans of the array; for Glycans bound on the array: 200 μg/ml galectin
Procedure, shortened: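 The printed array carries 406 glycans, six spots each, on NHS-activated glass. FITC-galectins at 200 μg/ml in Tris-buffered saline pH 7.4 (2 mM CaCl2, 2 mM MgCl2, 1% BSA, 0.05% Tween 20) were incubated 60 min at room temperature in the dark under a coverslip, then washed and dried. Slides were scanned at 488 nm and read as RFU (ceiling 40,000). Highest and lowest spots were dropped and the remaining four averaged.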

[2] = test system: intracellular anti-apoptotic effect; conditions: cited from earlier work
SKBR3 cells = assay: Localization of EGFP-galectin-3 and mutants in transfected cells; format: cell-based, human; conditions: EGFP fusion protein; for Entry into vesicles: stably transfected
Procedure, shortened: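 SKBR3 breast cancer cells were Lipofectamine-transfected with pEGFP-C1 EGFP-galectin-3 constructs and grown in RPMI 1640/10% FBS with 1 mg/ml G418 for ≥2 weeks to obtain stable lines. Cells were grown 1–2 days on coverslips, fixed in 4% paraformaldehyde, mounted with DAPI and viewed by epifluorescence microscopy. Fluorescent vesicles (dots) per cell were counted in 300 cells per construct.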

[3] = test system: N-Ras to K-Ras activation; conditions: cited from earlier work
TNFα-primed neutrophils = assay: NADPH oxidase activation of TNFα-primed neutrophils; format: cell-based, human; conditions: for Activation of primed neutrophils (release of oxygen radicals): dose response relative to wild type galectin-3 run in parallel, up to 3.5 μM
Procedure, shortened: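 Human neutrophils (1 × 10^7/ml) were primed 20 min at 37 °C with TNFα 10 ng/ml. Tubes held 10^6 cells and were equilibrated 5 min at 37 °C before galectin was added. Chemiluminescence was recorded continuously. Extracellular superoxide was read with HRP (4 units) plus isoluminol (6 × 10^-5 M). Intracellular ROS was read with SOD (50 units), catalase (2000 units) and luminol (2 × 10^-5 M). Peak responses were normalized to the parallel 3.5 μM wild-type peak.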

neutrophils [4] = assay: Galectin binding to neutrophils; format: cell-based, human; conditions: FITC-labeled galectin 40 μg/ml
Procedure, shortened: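 Human blood neutrophils from buffy coats (dextran sedimentation, Ficoll-Paque) were pretreated at 37 °C with or without TNFα, or held at 4 °C without it. They were then incubated 1 h at 4 or 37 °C with FITC-galectin (40 μg/ml) and washed twice in PBS/0.02% NaN3/EDTA. Flow cytometry gave geometric mean fluorescence from three neutrophil batches (mean, S.E.), with paired one-tailed t tests.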

Shigella bacteria = conditions: cited from earlier work
neutrophils [5] = conditions: cited from earlier work
MDCK cells = conditions: EGFP fusion protein in MDCK cells; cited from earlier work
[6] = cited from earlier work
[7] = cited from earlier work; remark: listed apart in the source
[8] = cited from earlier work; remark: listed apart in the source
[9] = compared with human galectin-3; cited from earlier work

A146Q: Human galectin-3 point mutant in site B, Ala-146 to Gln
Affinity for 3-sialylated galactosides (Fluorescence anisotropy): slightly reduced affinity | Affinity for GlcNAcβ1–3-substituted galactosides (Fluorescence anisotropy): retained affinity, albeit lower | Affinity for glycans with GalNAcα in site B on the array ([1]; but not those with Galα (blood group B type)): selective loss of affinity

G182A: Human galectin-3 point mutant near site C, Gly-182 to Ala
Intracellular anti-apoptotic effect [2]: lost | Entry into vesicles (SKBR3 cells): much fewer in number per cell | Induction of a shift from N-Ras to K-Ras activation [3]: lost | Binding to Galβ1–3GlcNAc containing glycans on the array ([1]; relative to wild type): preferentially, although not exclusively, lost binding

K176L/N180T: Human galectin-3 double mutant obtained by a mistake in primer design
Affinity for some of the longer GlcNAcβ-extended galactosides (Fluorescence anisotropy; compared with K176L): slightly increased affinity | Concentration inducing significant neutrophil activation (TNFα-primed neutrophils; TNFα-primed neutrophils): ≤ 0.2 µM | Activation of primed neutrophils (release of oxygen radicals) (TNFα-primed neutrophils): clearly increased potency

K176L: Human galectin-3 point mutant in site B, Lys-176 to Leu
Affinity for 3-sialylated galactosides (Fluorescence anisotropy): lost affinity | Affinity for GlcNAcβ1–3-substituted galactosides (Fluorescence anisotropy): significantly better than wild type galectin-3 | Binding to primed and non-primed neutrophils (neutrophils [4]): about equally well | Increase in binding after TNFα priming (neutrophils [4]): 30–50% | Affinity for sialylated (and sulfated) galactosides on the array ([1]; relative to wild type): lost affinity | Activation of primed neutrophils (release of oxygen radicals) (TNFα-primed neutrophils): clearly increased potency

R144S: Human galectin-3 point mutant in site B, Arg-144 to Ser
Affinity for the GalNAcα extended galactoside (Fluorescence anisotropy; probe 5 (A-tetrasaccharide), relative to wild type): increased affinity | Affinity for 3-sialylated galactosides (Fluorescence anisotropy): lost affinity | Affinity for GlcNAcβ1–3-substituted galactosides (Fluorescence anisotropy): lost affinity | Affinity for sialylated (and sulfated) galactosides on the array ([1]; relative to wild type): lost affinity

R186I: Human galectin-3 mutant replacing Arg-186 with Ile, as found in galectin-8N
Binding to glycans where LacNAc or Galβ1–3GlcNAc is likely in site C-D (Fluorescence anisotropy): lost binding | Affinity for glycans with Lac in site C-D (Fluorescence anisotropy; relative to wild type): retained reduced affinity | Glycans bound on the array (overall) [1]: bound a few more glycans | Background binding, maximum ([1]; remaining 227 glycans not expected to bind galectins): 2674 RFU

R186S: Human galectin-3 mutant replacing Arg-186 with Ser (site D)
Binding to glycans where LacNAc or Galβ1–3GlcNAc is likely in site C-D (Fluorescence anisotropy): lost binding | Affinity for glycans with Lac in site C-D (Fluorescence anisotropy; relative to wild type): retained reduced affinity | Binding to primed and non-primed neutrophils (neutrophils [4]): did not bind any of the neutrophil preparations | Accumulation around invading Shigella bacteria (Shigella bacteria): did not accumulate around invading Shigella bacteria | Entry into vesicles (SKBR3 cells): not visible in vesicles | Ability to promote the phagocytosis of apoptotic cells by neutrophils (neutrophils [5]): lost | Vesicle entry and apical targeting of glycoproteins (MDCK cells): did not enter vesicles and did not direct apical targeting of glycoproteins | Glycans bound on the array (overall) [1]: bound only one glycan | Ability to bind human serum glycoproteins [6]: completely lost the ability to bind human serum glycoproteins

wild type galectin-3: Recombinant human galectin-3 produced in E. coli; expressed as EGFP fusion in SKBR3 cells
Binding to primed and non-primed neutrophils (neutrophils [4]): about equally well | Increase in binding after TNFα priming (neutrophils [4]): 30–50% | Enhancement of binding affinity by addition of GalNAcα1–3 or Galα1–3 [7]: 10–25 fold | Affinity for Galβ1–3GalNAc lower than for LacNAc [8]: 10–50 fold | Entry into vesicles (SKBR3 cells): entered vesicles in some of the cells | Cells with dots (galectin containing vesicles) (SKBR3 cells; depending on how confluent the cells were): 15–30 % of cells | Binding of galactosides with 3-linked N-glycoloyl neuraminic acid (NeuGc) ([1]; compared with NeuAc): equally well | Glycans bound on the array ([1]; glycans with a LacNAc available for binding in site C-D): 45 of 94 | Glycans bound on the array ([1]; glycans with available Galβ1–3GlcNAc): 15 of 36 | Glycans bound on the array ([1]; glycans with only Galβ1–3GalNAc available): did not bind at all | Glycans bound on the array ([1]; glycans with only lactose available): 6 of 24

B1: Mouse galectin-3: Recombinant mouse galectin-3 orthologue (protein, UniProt P16110 2-264, looked up)
Galectin-3: ADSFSLNDALAGSGNPNPQGYPGAWGNQPGAGGYPGAAYPGAYPGQAPPGAYPGQAPPGAYPGQAPPSAYPGPTAPGAYPGPTAPGAYPGQPAPGAFPGQPGAPGAYPQCSGGYPAAGPYGVPAGPLTVPYDLPLPGGVMPRMLITIMGTVKPNANRIVLDFRRGNDVAFHFNPRFNENNRRVIVCNTKQDNNWGKEERQSAFPFESGKPFKIQVLVEADHFKVAVNDAHLLQYNHRMKNLREISQLGISGDITLTSANHAMI
Affinity for GlcNAcβ1–3-substituted galactosides (Fluorescence anisotropy): lower affinity for all the saccharide probes tested and most significantly for the ones extended by GlcNAcβ | Affinity for all the saccharide probes tested (Fluorescence anisotropy; relative to human galectin-3): lower affinity

B2: Rat galectin-3: Rat galectin-3 orthologue, not available for study here; literature data (protein, UniProt P08699 2-262, looked up)
Galectin-3: ADGFSLNDALAGSGNPNPQGWPGAWGNQPGAGGYPGASYPGAYPGQAPPGGYPGQAPPSAYPGPTGPSAYPGPTAPGAYPGPTAPGAFPGQPGGPGAYPSAPGAYPSAPGAYPATGPFGAPTGPLTVPYDMPLPGGVMPRMLITIIGTVKPNANSITLNFKKGNDIAFHFNPRFNENNRRVIVCNTKQDNNWGREERQSAFPFESGKPFKIQVLVEADHFKVAVNDVHLLQYNHRMKNLREISQLGIIGDITLTSASHAMI
Lower affinity for NeuAcα2–3Lac [9]: ~5 fold
